# Source: PubChem (several laboratories)
# TNAP inh no acc – TNAP (human) inhibition, acceptor-free conditions | inhibition, % at 20 µM | 0.26% of 200,000 active | purified TNAP, CDP-star luminescence, 30 min | AID 1012 | P05186;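 active means tissue-nonspecific alkaline phosphatase inhibition above about 50% at 20 µM in the single-dose screen, limit read from the data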
# Target sequence (P05186 whole entry, looked up): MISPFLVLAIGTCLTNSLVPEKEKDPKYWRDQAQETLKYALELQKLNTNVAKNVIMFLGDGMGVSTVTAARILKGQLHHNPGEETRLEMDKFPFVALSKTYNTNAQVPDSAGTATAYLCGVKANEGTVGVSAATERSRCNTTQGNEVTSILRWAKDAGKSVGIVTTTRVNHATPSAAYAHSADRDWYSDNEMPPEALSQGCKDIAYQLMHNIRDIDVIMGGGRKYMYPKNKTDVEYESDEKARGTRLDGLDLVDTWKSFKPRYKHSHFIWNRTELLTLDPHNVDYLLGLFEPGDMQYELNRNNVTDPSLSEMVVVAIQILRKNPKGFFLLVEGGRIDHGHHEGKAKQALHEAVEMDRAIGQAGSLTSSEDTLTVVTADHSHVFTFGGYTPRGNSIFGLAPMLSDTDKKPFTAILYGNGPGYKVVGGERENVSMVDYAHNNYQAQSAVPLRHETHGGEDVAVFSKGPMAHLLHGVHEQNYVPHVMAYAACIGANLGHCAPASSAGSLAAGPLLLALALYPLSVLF
# Autophagy mod – alters autophagy in cells; calls only at 10 µM (by protocol); 0.98% of 190,000 active; MEF GFP-LC3 puncta imaging; test concentration mostly 10 µM;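 active means percentage of spot-positive cells more than 3 SD above its plate mean, without a fluorescence outlier flag or 80% toxicity; inconclusive means no clear call, values can overlap the other calls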
# TNAP act hi DEA – TNAP (human) activation, high acceptor | purified TNAP, CDP-star luminescence, 1 M DEA, 30 min; hits give high values; 0 = EDTA background, 1 = DMSO-only activity | activation factor at 20 µM | 200,000 tested, under 10 active;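 active means activation factor at least 2 at 20 µM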
#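 system = human TNAP | amount = enzyme diluted 1/800 final | reagent = 100 µM CDP-star substrate | signal = luminescent substrate turnover signal | dosing = one dose, 20 µM | benchmarks = EDTA negative control, DMSO positive control | measure = activation factor | timing = 30 min reaction, room temperature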
# p47phox inh – inhibitors of human p47phox binding; P14598; p47phox/p22phox peptide binding, fluorescence polarization, 2 h; inhibition, % at 24.7 µM; 0.53% of 220,000 active; AID 1274;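 active means inhibition above about 30%, limit read from the data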
# Ins promoter up – MIN6 insulin promoter up-regulation; AID 1625; z-score at 5 µM; MIN6 insulin promoter-GFP reporter, high-content imaging; hits give high values; 0.3% of 190,000 active;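 active means z-score above 3 at 5 µM with at least 500 cells counted in the well; inconclusive means wells under 500 cells, flagged as cytotoxic or low count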
# TNAP inh hi DEA – blocks human TNAP under high phosphate acceptor concentration; purified TNAP, CDP-star luminescence, 1 M DEA; 0.03% of 200,000 active; P05186; inhibition, % at 20 µM;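 active means over 50% inhibition of tissue-nonspecific alkaline phosphatase at 20 µM in the single-dose screen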
# A number is an active result; i = inactive; ? = inconclusive; nt = no result given; + = active, no number. Only some compounds are listed: those with a hit (about 1.8% of all), similar ones and a draw of the others.
SMILES,TNAP inh no acc,Autophagy mod,TNAP act hi DEA,p47phox inh,Ins promoter up,TNAP inh hi DEA
Cc1n[nH]c(C)c1S(=O)(=O)NCCc1ccc(Cl)cc1,60.7,i,i,i,i,i
CCN(CC)c1cc(C)c2cc(NC(=O)c3cccs3)ccc2n1,i,+,i,i,i,i
COc1ccc(OC)c(Cc2nnc(CCC(=O)NCc3ccc(C)s3)o2)c1,i,i,i,i,i,i
O=C(Nc1ncc([N+](=O)[O-])s1)c1cccc([N+](=O)[O-])c1,nt,nt,nt,i,i,nt
O=C(CCl)Nc1cc(-c2ccccc2)nn1-c1ccccc1,i,+,i,i,nt,i
CC(=O)N1N=C(c2cccs2)CC1c1cc2cc(C)ccc2nc1Cl (stereo unspecified),nt,nt,nt,i,i,nt
Cc1cccc2cc(C(c3nnnn3CC3CCCO3)N3CCCC4(CCCCC4)C3)c(=O)[nH]c12 (stereo unspecified),i,+,i,i,i,i
Cc1ccccc1OCc1nc2ccccc2c(=O)n1/N=C/c1cn[nH]c1-c1ccccc1,i,+,i,i,i,i
Cc1cccc2c(CC(=O)Nc3ccccc3)noc12,i,i,i,i,i,i
O=C(CSc1n[nH]c(-c2ccccc2)n1)Nc1ncccn1,i,i,i,i,i,i
NS(=O)(=O)c1cccc(NC(=S)NC(=O)c2cccc([N+](=O)[O-])c2)c1,70,i,i,i,i,i
S=c1[nH]nc(-c2ccco2)n1/N=C/c1ccc(Cl)cc1,54,i,i,i,i,i
COc1cc(C(=O)OCC(=O)Nc2cc(-c3cc(C)c(C)cc3C)nn2-c2ccccc2)cc(OC)c1OC,i,i,i,i,i,i
Cc1ccc(S(=O)(=O)N2CCC(C(=O)N3CCC[C@H]3C(=O)NCc3ccco3)CC2)cc1,i,+,i,i,i,i
CN(C)c1ccc(CNC(=O)C2CCC(CNc3c(N4CCCCC4)c(=O)c3=O)CC2)cc1 (stereo unspecified),nt,nt,nt,i,i,nt
CCCCc1nc(SCC(=O)Nc2ncccn2)n[nH]1,58,i,i,i,i,i
Cc1cc(C)cc(C(=O)Nc2ccc(N3CCCC3)cc2)c1,i,i,i,i,i,i
COc1cc(C(=O)NCC(c2ccccc2)N(C)C)ccc1OCC(=O)N1CCOCC1 (stereo unspecified),i,i,i,i,i,i
Cc1cc(C)c2cc3c(N)c(C(=O)Nc4c(C)[nH]c(=O)[nH]c4=O)sc3nc2c1,i,+,i,i,i,i
C=CCn1c(-c2ccco2)n[nH]c1=S,i,i,i,32,i,i
Cc1[nH][nH]c(=O)c1C(c1ccccc1[N+](=O)[O-])C(C#N)C#N (stereo unspecified),i,i,i,i,i,i
Cc1ccc2c(c1)Oc1ccc(NC(=O)CCl)cc1C(=O)N2,i,+,i,i,i,i
c1ccc2c(-c3cc(C4CCNCC4)[nH]n3)cccc2c1,i,i,i,i,i,i
CCOC(=O)c1ccccc1NS(=O)(=O)c1ccc(OCC)cc1,i,+,i,i,i,i
NS(=O)(=O)c1cccc(NC(=O)CSc2nc3ccc(Cl)cc3[nH]2)c1,67,i,i,i,i,i
SMILES,TNAP inh no acc,Autophagy mod,TNAP act hi DEA,p47phox inh,Ins promoter up,TNAP inh hi DEA
CC(Sc1nnc(-c2ccccc2)c(-c2ccccc2)n1)C(=O)N1CCc2ccccc21 (stereo unspecified),i,i,i,i,i,i
O=C(NCCCN1CCN(c2ccccc2F)CC1)C1CCCN(S(=O)(=O)c2cnc[nH]2)C1 (stereo unspecified),i,+,i,i,i,i
CC(C)(C)SCCNC(=O)CN(c1ccccc1)S(=O)(=O)c1ccccc1,i,i,i,i,nt,i
CSc1ccc(N2C(=O)NC3(CCCCC3)C2=O)cc1,i,i,i,i,i,i
CCN(CC)c1nc2ccccc2nc1C(C#N)C(=O)NCCc1ccccc1 (stereo unspecified),i,+,i,i,i,i
CC(C)Oc1ccc(C(CC(=O)O)n2cnnn2)cc1 (stereo unspecified),i,i,i,i,i,i
O=C(Nc1nc2c(s1)CN(Cc1ccccc1)CC2)c1c(F)cccc1F,i,i,i,i,i,i
COC(=O)C(C(=O)Nc1nc2ccccc2s1)C1CCCC1 (stereo unspecified),i,i,i,i,i,i
O=C(O)CNC(=O)C12CC3CC(CC(Cl)(C3)C1)C2,i,i,i,i,i,i
c1ccc(-c2ccc(-c3nccc4ccccc34)[nH]2)cc1,nt,nt,nt,i,4.4,nt
NC(=O)COc1ncn(-c2ccccc2)n1,i,i,i,i,i,i
CCOc1ccccc1-n1c(SCC(=O)Nc2ccc(CC)cc2)nc2n[nH]c(C)c2c1=N,i,i,i,i,i,i
O=C(O)c1csc(-c2ccc(Cl)cc2)n1,i,i,i,65,i,i
Cc1ccc(S(=O)(=O)NCC2CCC(C(=O)NCCCN3CCOCC3)CC2)cc1 (stereo unspecified),i,i,i,i,i,i
Nc1cc(Cl)nnc1Cl,nt,nt,nt,i,i,nt
Oc1ccc(Cl)cc1C1=Nc2ccccc2N=C(c2ccco2)C1,i,+,i,i,4.3,i
C=CCN1C(=O)C(C)(C)N(C(C)=O)c2ccccc21,i,i,i,i,i,i
Cc1ccc(S(=O)(=O)N2CCC(C(=O)N3CCC[C@H]3C(=O)NCc3ccccc3)CC2)cc1,i,i,i,i,i,i
CCn1c(SCC(=O)c2ccc(O)c(O)c2)nnc1-c1ccc(C)cc1,52.7,i,i,i,i,i
CCOC(=O)C(=O)Nc1ccc(OCc2ccccc2)cc1,i,i,i,i,i,i
Cc1[nH]c(=O)[nH]c(=O)c1S(=O)(=O)NCCc1ccc(S(N)(=O)=O)cc1,i,i,i,i,i,i
COc1ccc(Nc2nc(N3CCCCC3)c3ccccc3n2)cc1,i,i,i,i,i,i
CCN(CC)c1nc2ccccc2nc1C(C#N)C(=O)NCCCOC (stereo unspecified),i,i,i,i,i,i
Clc1ccc(C2=C3CCCCn4c(-c5ccccc5)c[n+](c43)C2)cc1,i,+,i,i,nt,i
N#C/C(=N\Nc1cccc(C(F)(F)F)c1)C(=O)c1ccsc1,nt,nt,nt,i,nt,nt
COC(=O)[C@@H](NC(=O)Nc1cccc(OC)c1)C(C)C,i,i,i,i,3,i
Cc1cc(C2C(C#N)=C(N)Oc3n[nH]c(C)c32)c(C)s1 (stereo unspecified),i,i,i,i,3.4,i
CN(C)S(=O)(=O)Oc1cccc(C(=O)Nc2ccc([N+](=O)[O-])cc2)c1,i,i,i,i,3.4,i
CN(O)C(=O)Nc1ccc([N+](=O)[O-])cc1,i,i,i,128,i,i
